Test results reported in ChEMBL document CHEMBL3352814, “Design, synthesis and biological evaluation of biphenylamide derivatives as Hsp90 C-terminal inhibitors” (Eur J Med Chem, 2015).
Calls of active or inactive are those of the source. The rule behind the calls is not given here.

System: not listed separately
Assay: Antiproliferative activity against human SKBR3 cells after 72 hrs by MTS/PMS assay
Type: functional, cell-based
Details: SK-BR-3, 72 h
How it was run: (§1)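 Cells kept in 1:1 Advanced DMEM/F12 with non-essential amino acids, 2 mM L-glutamine, penicillin/streptomycin and 10% FBS at 37 °C, 5% CO2. Seeded 2000 cells/well, attached overnight, then given compound at varying concentrations in DMSO (1% final) for 72 h. Viable cells read by MTS/PMS. Normalised to 1% DMSO wells as 100% proliferation. IC50 from separate experiments run in triplicate.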

Row | Structure (SMILES) | IC50
1 | CC(C)=CCc1cc(C(=O)Nc2cccc(-c3cccc(OC4CCN(C)CC4)c3)c2)ccc1O | 2790 nM
2 | CN1CCC(Oc2ccc(-c3ccc(NC(=O)c4cc5ccccc5[nH]4)cc3)cc2)CC1 | 640 nM
3 | CN1CCC(Oc2ccc(-c3ccc(NC(=O)c4ccc(Cl)cc4)cc3)cc2)CC1 | 570 nM
4 | CN1CCC(Oc2ccc(-c3ccc(NC(=O)c4ccc5ccccc5c4)cc3)cc2)CC1 | 220 nM
5 | CN1CCC(Oc2ccc(-c3ccc(NC(=O)c4cccc5ccccc45)cc3)cc2)CC1 | 350 nM
6 | COc1ccc(C(=O)Nc2ccc(-c3ccc(OC4CCN(C)CC4)cc3)cc2)cc1-c1cccc(Cl)c1 | 330 nM
7 | CN1CCC(Oc2ccc(-c3ccc(NC(=O)c4cccc(-c5ccccc5)c4)cc3)cc2)CC1 | 730 nM
8 | CC(C)=CCc1cc(C(=O)Nc2ccc(-c3ccc(OC4CCN(C)CC4)cc3)cc2)ccc1O | 2270 nM
9 | CN1CCC(Oc2ccc(-c3ccc(NC(=O)c4ccc(I)cc4)cc3)cc2)CC1 | 310 nM
10 | COc1cccc(-c2cc(C(=O)Nc3ccc(-c4ccc(OC5CCN(C)CC5)cc4)cc3)ccc2OC)c1 | 470 nM
11 | COc1ccc(C(=O)Nc2ccc(-c3ccc(OC4CCN(C)CC4)cc3)cc2)cc1-c1ccc(OC(C)=O)cc1 | 140 nM

System: MCF7
Assay: Antiproliferative activity against human MCF7 cells after 72 hrs by MTS/PMS assay
Type: functional, cell-based
Details: MCF7, 72 h
How it was run: as §1

Row | Structure (SMILES) | IC50
12 | CC(C)=CCc1cc(C(=O)Nc2cccc(-c3cccc(OC4CCN(C)CC4)c3)c2)ccc1O | 1170 nM
13 | CN1CCC(Oc2ccc(-c3ccc(NC(=O)c4cc5ccccc5[nH]4)cc3)cc2)CC1 | 580 nM
14 | CN1CCC(Oc2ccc(-c3ccc(NC(=O)c4cccc5ccccc45)cc3)cc2)CC1 | 490 nM
15 | CN1CCC(Oc2ccc(-c3ccc(NC(=O)c4cccc(-c5ccccc5)c4)cc3)cc2)CC1 | 1150 nM
16 | CC(C)=CCc1cc(C(=O)Nc2ccc(-c3ccc(OC4CCN(C)CC4)cc3)cc2)ccc1O | 1850 nM
17 | COc1cccc(-c2cc(C(=O)Nc3ccc(-c4ccc(OC5CCN(C)CC5)cc4)cc3)ccc2OC)c1 | 710 nM
18 | COc1ccc(C(=O)Nc2ccc(-c3ccc(OC4CCN(C)CC4)cc3)cc2)cc1-c1ccc(OC(C)=O)cc1 | 640 nM

Next, values leading:

Row | IC50 | Structure (SMILES)
19 | 520 nM | CN1CCC(Oc2ccc(-c3ccc(NC(=O)c4ccc(Cl)cc4)cc3)cc2)CC1
20 | 580 nM | CN1CCC(Oc2ccc(-c3ccc(NC(=O)c4ccc5ccccc5c4)cc3)cc2)CC1
21 | 320 nM | COc1ccc(C(=O)Nc2ccc(-c3ccc(OC4CCN(C)CC4)cc3)cc2)cc1-c1cccc(Cl)c1
22 | 580 nM | CN1CCC(Oc2ccc(-c3ccc(NC(=O)c4ccc(I)cc4)cc3)cc2)CC1

Molecular target: T1, Heat shock protein HSP90 (Homo sapiens) (UniProt P07900+P08238)
Assay: Inhibition of HSP90 in human MCF7 cells assessed as induction of Her2 protein degradation at 0.5 times antiproliferative IC50 level after 24 hrs by Western blotting method
Type: cell-based
Details: not given
How it was run: (§2)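 MCF-7 cells, grown as for proliferation, treated 24 h with compound in DMSO (1% final). Geldanamycin 0.5 μM and DMSO served as controls. Lysis in cold RIPA with 1 mM PMSF, 2 mM orthovanadate and protease inhibitors, 1 h on ice, then cleared at 14000g, 10 min, 4 °C. BCA protein assay; 20 μg protein run reducing, blotted to nitrocellulose, probed with client antibodies, HRP chemiluminescence. High and low doses were 5-fold and 0.5-fold the antiproliferative value.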

Row | inhibition | Structure (SMILES)
23 | Active | CC(C)=CCc1cc(C(=O)Nc2cccc(-c3cccc(OC4CCN(C)CC4)c3)c2)ccc1O
24 | Active | COc1ccc(C(=O)Nc2ccc(-c3ccc(OC4CCN(C)CC4)cc3)cc2)cc1-c1cccc(Cl)c1
25 | Active | CC(C)=CCc1cc(C(=O)Nc2ccc(-c3ccc(OC4CCN(C)CC4)cc3)cc2)ccc1O
26 | Active | COc1cccc(-c2cc(C(=O)Nc3ccc(-c4ccc(OC5CCN(C)CC5)cc4)cc3)ccc2OC)c1
27 | Active | COc1ccc(C(=O)Nc2ccc(-c3ccc(OC4CCN(C)CC4)cc3)cc2)cc1-c1ccc(OC(C)=O)cc1

Molecular target: T1, Heat shock protein HSP90 (Homo sapiens)
Assay: Inhibition of HSP90 in human MCF7 cells assessed as induction of Raf protein degradation at 0.5 times antiproliferative IC50 level after 24 hrs by Western blotting method
Type: cell-based
Details: not given
How it was run: as §2

Row | inhibition | Structure (SMILES)
28 | Active | CC(C)=CCc1cc(C(=O)Nc2cccc(-c3cccc(OC4CCN(C)CC4)c3)c2)ccc1O
29 | Active | COc1ccc(C(=O)Nc2ccc(-c3ccc(OC4CCN(C)CC4)cc3)cc2)cc1-c1cccc(Cl)c1
30 | Active | CC(C)=CCc1cc(C(=O)Nc2ccc(-c3ccc(OC4CCN(C)CC4)cc3)cc2)ccc1O
31 | Active | COc1cccc(-c2cc(C(=O)Nc3ccc(-c4ccc(OC5CCN(C)CC5)cc4)cc3)ccc2OC)c1
32 | Active | COc1ccc(C(=O)Nc2ccc(-c3ccc(OC4CCN(C)CC4)cc3)cc2)cc1-c1ccc(OC(C)=O)cc1

Molecular target: T1, Heat shock protein HSP90 (Homo sapiens)
Assay: Inhibition of HSP90 in human MCF7 cells assessed as induction of Akt protein degradation at 0.5 times antiproliferative IC50 level after 24 hrs by Western blotting method
Type: cell-based
Details: not given
How it was run: as §2

Row | inhibition | Structure (SMILES)
33 | Active | CC(C)=CCc1cc(C(=O)Nc2cccc(-c3cccc(OC4CCN(C)CC4)c3)c2)ccc1O
34 | Active | COc1ccc(C(=O)Nc2ccc(-c3ccc(OC4CCN(C)CC4)cc3)cc2)cc1-c1cccc(Cl)c1
35 | Active | CC(C)=CCc1cc(C(=O)Nc2ccc(-c3ccc(OC4CCN(C)CC4)cc3)cc2)ccc1O
36 | Active | COc1cccc(-c2cc(C(=O)Nc3ccc(-c4ccc(OC5CCN(C)CC5)cc4)cc3)ccc2OC)c1
37 | Active | COc1ccc(C(=O)Nc2ccc(-c3ccc(OC4CCN(C)CC4)cc3)cc2)cc1-c1ccc(OC(C)=O)cc1

Molecular target: T1, Heat shock protein HSP90 (Homo sapiens)
Assay: Inhibition of HSP90 in human MCF7 cells assessed as induction of Her2 protein degradation at 0.5 to 5 times antiproliferative IC50 level after 24 hrs by Western blotting method
Type: cell-based
Details: not given
How it was run: as §2

Row | Structure (SMILES) | inhibition
38 | CN1CCC(Oc2ccc(-c3ccc(NC(=O)c4cc5ccccc5[nH]4)cc3)cc2)CC1 | Active
39 | CN1CCC(Oc2ccc(-c3ccc(NC(=O)c4cccc5ccccc45)cc3)cc2)CC1 | Active
40 | CN1CCC(Oc2ccc(-c3ccc(NC(=O)c4cccc(-c5ccccc5)c4)cc3)cc2)CC1 | Active

Further lines, results first:

Row | inhibition | Structure (SMILES)
41 | inactive | CN1CCC(Oc2ccc(-c3ccc(NC(=O)c4ccc(Cl)cc4)cc3)cc2)CC1
42 | Active | CN1CCC(Oc2ccc(-c3ccc(NC(=O)c4ccc5ccccc5c4)cc3)cc2)CC1
43 | inactive | CN1CCC(Oc2ccc(-c3ccc(NC(=O)c4ccc(I)cc4)cc3)cc2)CC1

Molecular target: T1, Heat shock protein HSP90 (Homo sapiens)
Assay: Inhibition of HSP90 in human MCF7 cells assessed as induction of Raf protein degradation at 0.5 to 5 times antiproliferative IC50 level after 24 hrs by Western blotting method
Type: cell-based
Details: not given
How it was run: as §2

Row | Structure (SMILES) | inhibition
44 | CN1CCC(Oc2ccc(-c3ccc(NC(=O)c4cc5ccccc5[nH]4)cc3)cc2)CC1 | Active
45 | CN1CCC(Oc2ccc(-c3ccc(NC(=O)c4cccc5ccccc45)cc3)cc2)CC1 | Active
46 | CN1CCC(Oc2ccc(-c3ccc(NC(=O)c4cccc(-c5ccccc5)c4)cc3)cc2)CC1 | Active

Now from value to compound:

Row | inhibition | Structure (SMILES)
47 | inactive | CN1CCC(Oc2ccc(-c3ccc(NC(=O)c4ccc(Cl)cc4)cc3)cc2)CC1
48 | Active | CN1CCC(Oc2ccc(-c3ccc(NC(=O)c4ccc5ccccc5c4)cc3)cc2)CC1
49 | inactive | CN1CCC(Oc2ccc(-c3ccc(NC(=O)c4ccc(I)cc4)cc3)cc2)CC1

Molecular target: T1, Heat shock protein HSP90 (Homo sapiens)
Assay: Inhibition of HSP90 in human MCF7 cells assessed as induction of Akt protein degradation at 0.5 to 5 times antiproliferative IC50 level after 24 hrs by Western blotting method
Type: cell-based
Details: not given
How it was run: as §2

Row | Structure (SMILES) | inhibition
50 | CN1CCC(Oc2ccc(-c3ccc(NC(=O)c4cc5ccccc5[nH]4)cc3)cc2)CC1 | Active
51 | CN1CCC(Oc2ccc(-c3ccc(NC(=O)c4cccc5ccccc45)cc3)cc2)CC1 | Active
52 | CN1CCC(Oc2ccc(-c3ccc(NC(=O)c4cccc(-c5ccccc5)c4)cc3)cc2)CC1 | Active

Next, values leading:

Row | inhibition | Structure (SMILES)
53 | inactive | CN1CCC(Oc2ccc(-c3ccc(NC(=O)c4ccc(Cl)cc4)cc3)cc2)CC1
54 | Active | CN1CCC(Oc2ccc(-c3ccc(NC(=O)c4ccc5ccccc5c4)cc3)cc2)CC1
55 | inactive | CN1CCC(Oc2ccc(-c3ccc(NC(=O)c4ccc(I)cc4)cc3)cc2)CC1

Molecular target: T1, Heat shock protein HSP90 (Homo sapiens)
Assay: Inhibition of HSP90 in human MCF7 cells assessed as induction of Her2 protein degradation at 0.1 to 5 uM after 24 hrs by Western blotting method
Type: cell-based
Details: not given
How it was run: as §2

Row | inhibition | Structure (SMILES)
56 | Dose-dependent effect | COc1ccc(C(=O)Nc2ccc(-c3ccc(OC4CCN(C)CC4)cc3)cc2)cc1-c1ccc(OC(C)=O)cc1

Molecular target: T1, Heat shock protein HSP90 (Homo sapiens)
Assay: Inhibition of HSP90 in human MCF7 cells assessed as induction of Raf protein degradation at 0.1 to 5 uM after 24 hrs by Western blotting method
Type: cell-based
Details: not given
How it was run: as §2

Row | inhibition | Structure (SMILES)
57 | Dose-dependent effect | COc1ccc(C(=O)Nc2ccc(-c3ccc(OC4CCN(C)CC4)cc3)cc2)cc1-c1ccc(OC(C)=O)cc1

Molecular target: T1, Heat shock protein HSP90 (Homo sapiens)
Assay: Inhibition of HSP90 in human MCF7 cells assessed as induction of Akt protein degradation at 0.1 to 5 uM after 24 hrs by Western blotting method
Type: cell-based
Details: not given
How it was run: as §2

Row | inhibition | Structure (SMILES)
58 | Dose-dependent effect | COc1ccc(C(=O)Nc2ccc(-c3ccc(OC4CCN(C)CC4)cc3)cc2)cc1-c1ccc(OC(C)=O)cc1
